This passage reports IC50 and CC50 results from ChEMBL document CHEMBL1125068, “Structure-based, C2 symmetric inhibitors of HIV protease” (J Med Chem, 1990).

Assay [1] deals with T1, Human immunodeficiency virus type 1 protease (Human immunodeficiency virus 1, UniProt Q72874). Kind of assay: Inhibitory activity against recombinant HIV-1 Protease.
The test system of assay [2] is H9. Kind of assay: In vitro inhibitory activity against HIV-1 in H9 cells. The class given is functional, cell-based. The settings on record: Homo sapiens. An outline of the steps:
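H9 cells (2 × 10⁴) were infected with 100 TCID₅₀ HIV-1 3B for 2 h, washed, then cultured at 37 °C with inhibitor. Viral replication was read as p24 antigen by ELISA on days 7 and 10, and IC₅₀ was taken from the dose-response. Viability of uninfected cultures was checked by trypan blue exclusion.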

For assay [3], the system named is H9. Kind of assay: In vitro inhibitory cytopathic effect against HIV-1 in H9 cells. The class given is functional. Particulars: Homo sapiens, H9, read-out: TC50. (In general: Damage to the host cells serves as the signal in cytopathic effect assays.)
The subject of assay [4] is MT4. Nature of the assay: In vitro inhibitory cytopathic effect against HIV-1 in MT-4 cells. Format: functional. Particulars: Homo sapiens, MT4, read-out: TC50. In a few lines:
(§1)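 MT4 cells (1 × 10⁴) were infected with 10 TCID₅₀ HIV-1 3B for 2 h, washed, and grown at 37 °C in inhibitor-containing medium. Viral cytopathic effect and compound toxicity were both scored on day 5 by MTT uptake. IC₅₀ and TC₅₀ came from this read-out.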

Assay [5] has as its system MT4. Kind of assay: In vitro inhibitory activity against HIV-1 in MT-4 cells. The class given is functional, cell-based. The settings on record: Homo sapiens. In a few lines: as §1
Assay [6] has as its target T1, Human immunodeficiency virus type 1 protease. Nature of the assay: Inhibitory activity against recombinant HIV-1 protease.

SMILES strings stand for the structures. Bounds are passed on as bounds.

In the case of `CC(C)(C)OC(=O)N[C@@H](Cc1ccccc1)[C@@H](O)[C@H](O)[C@H](Cc1ccccc1)NC(=O)OC(C)(C)C`, the IC50 in assay [1] turned out to be 0.04 µM.
Same read-out and setting: next, `CC(C)[C@H](NC(=O)OCc1ccccc1)C(=O)N[C@@H](Cc1ccccc1)[C@@H](O)[C@H](Cc1ccccc1)NC(=O)[C@H](NC(=O)OCc1ccccc1)C(C)C`: 0.003 µM; `CC(C)(C)OC(=O)N[C@@H](Cc1ccccc1)[C@H](O)[C@@H](O)[C@H](Cc1ccccc1)NC(=O)OC(C)(C)C`: 0.28 µM.
For `CC(C)[C@H](NC(=O)OCc1ccccc1)C(=O)N[C@@H](Cc1ccccc1)[C@@H](O)[C@H](O)[C@H](Cc1ccccc1)NC(=O)[C@H](NC(=O)OCc1ccccc1)C(C)C`, the IC50 is 0.02 µM in assay [2], 0.00022 µM in assay [1] and 0.08 µM in assay [5]. Also, the results for the CC50 in assay [3] and in assay [4] were 10 µM and greater than 100 µM, respectively.
`CC(=O)N[C@H](C(=O)N[C@H](C(=O)N[C@@H](Cc1ccccc1)C(O)[C@H](Cc1ccccc1)NC(=O)[C@H](NC(=O)[C@H](NC(C)=O)C(C)C)C(C)C)C(C)C)C(C)C` (some centres undefined): the IC50 in assay [1] came to 0.01 µM.
Take `CC(=O)N[C@H](C(=O)N[C@@H](Cc1ccccc1)C(O)[C@H](Cc1ccccc1)NC(=O)[C@@H](NC(C)=O)C(C)C)C(C)C`: the IC50 in assay [1] is 0.012 µM.
Take `CC(=O)N[C@@H](Cc1ccccc1)C(O)[C@H](Cc1ccccc1)NC(C)=O`: the IC50 in assay [1] was greater than 10 µM.
Regarding `CC(C)[C@H](NC(=O)OCc1ccccc1)C(=O)N[C@@H](Cc1ccccc1)[C@H](O)[C@@H](O)[C@H](Cc1ccccc1)NC(=O)[C@H](NC(=O)OCc1ccccc1)C(C)C`, the IC50 in assay [2] was found to be 0.06 µM; in assay [6], 0.00038 µM; in assay [5], 0.15 µM. In addition, the CC50 in assay [3] and in assay [4] was greater than 100 µM throughout.
In the case of `CC(C)[C@H](NC(=O)OCc1ccccc1)C(=O)N[C@@H](Cc1ccccc1)[C@@H](O)[C@@H](O)[C@H](Cc1ccccc1)NC(=O)[C@H](NC(=O)OCc1ccccc1)C(C)C`, the values for the IC50 in assay [2], in assay [6] and in assay [5] were 0.02 µM, 0.00022 µM and 0.016 µM, respectively. Besides, the CC50 is 60 µM in assay [3] and greater than 100 µM in assay [4].
`CC(C)(C)OC(=O)N[C@@H](Cc1ccccc1)[C@H](O)[C@H](O)[C@H](Cc1ccccc1)NC(=O)OC(C)(C)C`: the IC50 in assay [1] amounted to 0.012 µM.
Regarding `CC[C@H](C)[C@H](NC(=O)OCc1ccccc1)C(=O)N[C@@H](Cc1ccccc1)C(O)[C@H](Cc1ccccc1)NC(=O)[C@H](NC(=O)OCc1ccccc1)[C@@H](C)CC` (some centres undefined), the IC50 in assay [1] was found to be 0.0049 µM.
`CC(C)C[C@H](NC(=O)OCc1ccccc1)C(=O)N[C@@H](Cc1ccccc1)C(O)[C@H](Cc1ccccc1)NC(=O)[C@@H](CC(C)C)NC(=O)OCc1ccccc1` (some centres undefined): the IC50 in assay [1] is greater than 0.1 µM.

A word on the IC50: it is the point on the concentration scale where inhibition reaches its midpoint.
